The text below walks through data of PMC8154016 (ACS Omega, 2021).

Test [1] concerns MCF-7 (breast) cancer cell line. In words: MTT assay, cell viability, MCF-7. The format is cell-based. As to conditions: Homo sapiens, MCF7, 48 h, read-out: Cell viability (%) MCF-7 (breast), 100 μg/μL concentration of compound, 48 h, MTT, mean ± SD in triplicate. The gist of the method: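 Human MCF-7 breast cancer cells grown in DMEM with 10% FBS and 1% penicillin–streptomycin at 37 °C, 5% CO2, humidified. Test compound in DMSO (under 1% final) added at various dilutions for 48 h. MTT (5 mg/mL stock) then added for 240 min at 37 °C. Formazan dissolved in DMSO and absorbance read at 490 nm. Percent viability calculated; triplicate, mean ± SD.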

Test [2] concerns A549 (lung) cancer cell line. In words: MTT assay, cell viability and IC50, A549. The format is cell-based. As to conditions: Homo sapiens; for viability: A549, 48 h, read-out: Cell viability (%) A549 (lung), 100 μg/μL concentration of compound, 48 h, MTT, mean ± SD in triplicate. The gist of the method: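 A549 human lung cancer cells were grown in DMEM with 10% FBS and 1% penicillin–streptomycin at 37 °C in humidified 5% CO2. Cells were seeded in 96-well plates and exposed for 48 h to serial dilutions of the test compound in DMSO (<1% final). MTT (5 mg/mL solution as added) was applied for 240 min at 37 °C. Formazan was dissolved in DMSO and A490 read for % viability. Triplicate; mean ± SD.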
In general terms: Tetrazolium assays rely on reduction of a dye to a coloured formazan, in cell work by metabolically active cells.

For `Cn1c(=O)c2c(ncn2CC(=O)O)n(C)c1=O` [Acefylline, Theophylline-7-acetic acid, reference compound], in test [1], the viability was 86.3 ± 11.8%.
Consider `Cn1c(=O)c2c(ncn2Cc2nnc(SCC(=O)Nc3ccccc3)n2-c2ccccc2)n(C)c1=O` [Compound 11a, 2-(5-((1,3-Dimethyl-2,6-dioxo-2,3-dihydro-1H-purin-7(6H)-yl)methyl)-4-phenyl-4H-1,2,4-triazol-3-ylthio)-N-phenylacetamide], for which the results for the viability in test [1] and in test [2] were 34.7 ± 2.49% and 59.6 ± 1.36%, respectively.
For the molecule `Cn1c(=O)c2c(ncn2Cc2nnc(SCC(=O)Nc3ccc(Cl)cc3Cl)n2-c2ccccc2)n(C)c1=O` [Compound 11b, N-(2,4-Dichlorophenyl)-2-(5-((1,3-dimethyl-2,6-dioxo-2,3-dihydro-1H-purin-7(6H)-yl)methyl)-4-phenyl-4H-1,2,4-triazol-3-ylthio)acetamide], the viability in test [1] was found to be 69.4 ± 7.05%; in test [2], 52.6 ± 5.07%.
The matching figures for `Cc1ccc(NC(=O)CSc2nnc(Cn3cnc4c3c(=O)n(C)c(=O)n4C)n2-c2ccccc2)c(C)c1` [Compound 11c, 2-(5-((1,3-Dimethyl-2,6-dioxo-2,3-dihydro-1H-purin-7(6H)-yl)methyl)-4-phenyl-4H-1,2,4-triazol-3-ylthio)-N-(2,4-dimethylphenyl)acetamide]: 38.7 ± 2.07% and 26.1 ± 1.86%.
The matching figures for `Cn1c(=O)c2c(ncn2Cc2nnc(SCC(=O)Nc3ccc(Cl)c(Cl)c3)n2-c2ccccc2)n(C)c1=O` [Compound 11d, N-(3,4-Dichlorophenyl)-2-(5-((1,3-dimethyl-2,6-dioxo-2,3-dihydro-1H-purin-7(6H)-yl)methyl)-4-phenyl-4H-1,2,4-triazol-3-ylthio)acetamide]: 38.1 ± 4.04% and 46.2 ± 1.42%.
`Cn1c(=O)c2c(ncn2Cc2nnc(SCC(=O)Nc3ccc(F)cc3)n2-c2ccccc2)n(C)c1=O` [Compound 11e, 2-(5-((1,3-Dimethyl-2,6-dioxo-2,3-dihydro-1H-purin-7(6H)-yl)methyl)-4-phenyl-4H-1,2,4-triazol-3-ylthio)-N-(4-fluorophenyl)acetamide]: the values for the viability in test [1] and in test [2] were 54.8 ± 4.88% and 52.1 ± 3.66%, respectively.
For the molecule `Cn1c(=O)c2c(ncn2Cc2nnc(SCC(=O)Nc3ccccc3Cl)n2-c2ccccc2)n(C)c1=O` [Compound 11f, N-(2-Chlorophenyl)-2-(5-((1,3-dimethyl-2,6-dioxo-2,3-dihydro-1H-purin-7(6H)-yl)methyl)-4-phenyl-4H-1,2,4-triazol-3-ylthio)acetamide], the viability in test [1] was 72.8 ± 6.35%; in test [2], 55.4 ± 4.11%.
Take `Cc1ccc(NC(=O)CSc2nnc(Cn3cnc4c3c(=O)n(C)c(=O)n4C)n2-c2ccccc2)cc1` [Compound 11g, 2-(5-((1,3-Dimethyl-2,6-dioxo-2,3-dihydro-1H-purin-7(6H)-yl)methyl)-4-phenyl-4H-1,2,4-triazol-3-ylthio)-N-p-tolylacetamide]: the viability in test [1] amounted to 31.8 ± 3.16%; in test [2], 21.7 ± 1.6%. For the same molecule, the IC50 in test [2] (A549, read-out: IC50 (μM) A549 (lung)) came out at 1.25 ± 1.6 µM.
With `Cc1ccc(NC(=O)CSc2nnc(Cn3cnc4c3c(=O)n(C)c(=O)n4C)n2-c2ccccc2)cc1C` [Compound 11h, 2-(5-((1,3-Dimethyl-2,6-dioxo-2,3-dihydro-1H-purin-7(6H)-yl)methyl)-4-phenyl-4H-1,2,4-triazol-3-ylthio)-N-(3,4-dimethylphenyl)acetamide], the figures for the viability in test [1] and in test [2] were 33.2 ± 2.77% and 55.4 ± 4.6%, respectively.
For `Cn1c(=O)c2c(ncn2Cc2nnc(SCC(=O)Nc3ccccc3F)n2-c2ccccc2)n(C)c1=O` [Compound 11j, 2-(5-((1,3-Dimethyl-2,6-dioxo-2,3-dihydro-1H-purin-7(6H)-yl)methyl)-4-phenyl-4H-1,2,4-triazol-3-ylthio)-N-(2-fluorophenyl)acetamide], the viability stood at 63.7 ± 3.54% in test [1] and 67.5 ± 4.27% in test [2].

As a reminder, the IC50 is the concentration needed to halve the response being measured.
